Experiments:
Assay type in all cases: functional, cell-based
[1] = system: K562; experiment: Antiproliferative activity against human K562 cells after 48 hrs by MTT assay; conditions: K562, 48 h
Summary of the method: (§1)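 Exponentially growing cells seeded in 96-well plates, left 24 h, then exposed to compounds at given concentrations for 48 h. MTT at 2.5 mg ml^-1 added for 4 h; formazan dissolved in 10% SDS in 0.1 N HCl, absorbance at 570 nm. Viability compared with blank; IC50 (50% inhibition of viability) calculated by Bliss method.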

[2] = system: A549; experiment: Antiproliferative activity against human A549 cells after 48 hrs by MTT assay; conditions: A549, 48 h; summary of the method: as §1
[3] = system: SMMC-7721; experiment: Antiproliferative activity against human SMMC7721 cells after 48 hrs by MTT assay; conditions: SMMC-7721, 48 h; summary of the method: as §1
[4] = system: SGC-7901; experiment: Antiproliferative activity against human SGC7901 cells after 48 hrs by MTT assay; conditions: SGC-7901, 48 h; summary of the method: as §1
[5] = system: HCT-116; experiment: Antiproliferative activity against human HCT116 cells after 48 hrs by MTT assay; conditions: HCT-116, 48 h; summary of the method: as §1

An IC50 [1] of 14.1 µM, an IC50 [2] of 99.4 µM and an IC50 [3] of 43.9 µM were found for `COc1cc2c(cc1OC)-c1c(-c3cc(OC)c(OC)c(OC)c3)c(-c3ccc(O)c(O)c3)cn1CC2` in this work. For the same compound, the IC50 [4] was > 99.4 µM and the IC50 [5] was 5.8 µM.

`COc1cc2c(cc1OC(C)C)CCn1cc(-c3ccc(Cl)cc3)c(-c3cc(OC)c(OC)c(OC)c3)c1-2` was tested, and the IC50 [1] was > 93.6 µM, the IC50 [2] was > 93.6 µM and the IC50 [3] was > 93.6 µM. For the same compound, the IC50 [4] was > 93.6 µM and the IC50 [5] was > 93.6 µM.

In the case of `COc1ccc(-c2c(-c3ccc(O)cc3)cn3c2-c2cc(OC)c(OC)cc2CC3)cc1`, the IC50 [1] is reported as 3.1 µM, the IC50 [2] is reported as > 117 µM and the IC50 [3] is reported as > 117 µM. The IC50 [4] was > 117 µM and the IC50 [5] was 34.5 µM.

With `COc1cc2c(cc1OC(C)C)CCn1cc(-c3ccc(Br)cc3)c(-c3cc(OC)c(OC)c(OC)c3)c1-2` the IC50 [1] was > 86.4 µM, the IC50 [2] was > 86.4 µM and the IC50 [3] was > 86.4 µM. For the same compound, the IC50 [4] was 15.4 µM and the IC50 [5] was > 86.4 µM.

An IC50 [1] of 5.3 µM, an IC50 [2] of 23.3 µM and an IC50 [3] of 15 µM were found for `COc1cc2c(cc1OC)-c1c(-c3cc(OC)c(OC)c(OC)c3)c(-c3ccc(O)cc3)cn1CC2` in this work. The IC50 [4] was 22.7 µM and the IC50 [5] was 13.8 µM.

In the case of `COc1cc2c(cc1OC)-c1c(-c3cc(OC)c(OC)c(OC)c3)c(-c3ccc(OC)c(OC(C)C)c3)cn1CC2`, the IC50 [1] is reported as > 89.3 µM, the IC50 [2] is reported as > 89.3 µM and the IC50 [3] is reported as > 89.3 µM. For the same compound, the IC50 [4] was > 89.3 µM and the IC50 [5] was > 89.3 µM.

`COc1ccc(-c2c(-c3cc(F)ccc3OC)cn3c2-c2cc(OC)c(OC)cc2CC3)cc1` was tested, and the IC50 [1] was > 109 µM, the IC50 [2] was > 109 µM and the IC50 [3] was > 109 µM. The IC50 [4] was > 109 µM and the IC50 [5] was > 109 µM.

`COc1ccc(-c2c(-c3ccc(O)c(O)c3)cn3c2-c2cc(OC)c(OC)cc2CC3)cc1OC` was tested, and the IC50 [1] was > 106 µM, the IC50 [2] was > 106 µM and the IC50 [3] was > 106 µM. The IC50 [4] was > 106 µM and the IC50 [5] was > 106 µM.

`COc1cc2c(cc1OC(C)C)CCn1cc(-c3ccc(O)c(O)c3)c(-c3cc(OC)c(OC)c(OC)c3)c1-2` was tested, and the IC50 [1] was 4 µM, the IC50 [2] was > 94.1 µM and the IC50 [3] was > 94.1 µM. For the same compound, the IC50 [4] was > 94.1 µM and the IC50 [5] was 1.4 µM.

For `COc1cc2c(cc1OC)-c1c(-c3cc(OC)c(OC)c(OC)c3)c(-c3ccc(Cl)cc3)cn1CC2`, the IC50 [1] was > 98.8 µM, the IC50 [2] was > 98.8 µM and the IC50 [3] was > 98.8 µM. For the same compound, the IC50 [4] was > 98.8 µM and the IC50 [5] was > 98.8 µM.

An IC50 [1] of 2.7 µM, an IC50 [2] of 6.7 µM and an IC50 [3] of 10.9 µM were found for `COc1cc(-c2c(-c3ccc(O)c(O)c3)cn3c2-c2cc(OC)c(OC(C)C)cc2CC3)ccc1OC(C)C` in this work. It also gave an IC50 [4] of 11.4 µM and an IC50 [5] of 0.7 µM.

With `COc1ccc(-c2c(-c3ccc(OC)c(O)c3)cn3c2-c2cc(OC)c(OC)cc2CC3)cc1` the IC50 [1] was > 109 µM, the IC50 [2] was > 109 µM and the IC50 [3] was > 109 µM. The IC50 [4] was > 109 µM and the IC50 [5] was > 109 µM.

With `COc1ccc(-c2cn3c(c2-c2cc(OC)c(OC)c(OC)c2)-c2cc(OC)c(OC)cc2CC3)cc1O` the IC50 [1] was 22 µM, the IC50 [2] was > 96.4 µM and the IC50 [3] was > 96.4 µM. For the same compound, the IC50 [4] was > 96.4 µM and the IC50 [5] was 3.2 µM.

With `COc1ccc(-c2cn3c(c2-c2cc(OC)c(OC)c(OC)c2)-c2cc(OC)c(OC(C)C)cc2CC3)cc1O` the IC50 [1] was 19.6 µM, the IC50 [2] was > 91.5 µM and the IC50 [3] was > 91.5 µM. For the same compound, the IC50 [4] was > 91.5 µM and the IC50 [5] was > 91.5 µM.

With `COc1cc2c(cc1OC(C)C)CCn1cc(-c3ccc(O)cc3)c(-c3cc(OC)c(OC)c(OC)c3)c1-2` the IC50 [1] was > 96.8 µM, the IC50 [2] was > 96.8 µM and the IC50 [3] was 46.7 µM. The IC50 [4] was > 96.8 µM and the IC50 [5] was > 96.8 µM.

With `COc1cc2c(cc1OC)-c1c(-c3cc(OC)c(OC)c(OC)c3)c(-c3ccc(Br)cc3)cn1CC2` the IC50 [1] was 8.8 µM, the IC50 [2] was > 90.8 µM and the IC50 [3] was 17.5 µM. For the same compound, the IC50 [4] was 1.2 µM and the IC50 [5] was > 90.8 µM.

With `COc1ccc(-c2c(-c3cc(F)ccc3OC(C)C)cn3c2-c2cc(OC)c(OC)cc2CC3)cc1` the IC50 [1] was > 103 µM, the IC50 [2] was > 103 µM and the IC50 [3] was > 103 µM. For the same compound, the IC50 [4] was > 103 µM and the IC50 [5] was > 103 µM.

In the case of `COc1cc(-c2c(-c3cc(OC)c(OC(C)C)cc3OS(C)(=O)=O)cn3c2-c2cc(OC)c(OC(C)C)cc2CC3)ccc1OC(C)C`, the IC50 [1] is reported as 59.8 µM, the IC50 [2] is reported as > 73.5 µM and the IC50 [3] is reported as > 73.5 µM. The IC50 [4] was > 73.5 µM and the IC50 [5] was 21 µM.

`COc1ccc(-c2c(-c3cc(OC)c(OC)cc3OS(C)(=O)=O)cn3c2-c2cc(OC)c(OC)cc2CC3)cc1OC` was tested, and the IC50 [1] was > 83.9 µM, the IC50 [2] was > 83.9 µM and the IC50 [3] was > 83.9 µM. The IC50 [4] was > 83.9 µM and the IC50 [5] was > 83.9 µM.

In the case of `COc1cc(OS(C)(=O)=O)c(-c2cn3c(c2-c2ccc(OC(C)C)c(OC)c2)-c2cc(OC)c(OC(C)C)cc2CC3)cc1OC`, the IC50 [1] is reported as > 76.7 µM, the IC50 [2] is reported as > 76.7 µM and the IC50 [3] is reported as > 76.7 µM. The IC50 [4] was > 76.7 µM and the IC50 [5] was > 76.7 µM.

With `COc1ccc(-c2cn3c(c2-c2cc(OC)c(OC)c(OC)c2)-c2cc(OC)c(OC(C)C)cc2CC3)cc1OC(C)C` the IC50 [1] was 83.3 µM, the IC50 [2] was > 85.1 µM and the IC50 [3] was > 85.1 µM. The IC50 [4] was > 85.1 µM and the IC50 [5] was > 85.1 µM.

In the case of `COc1cc(-c2c(-c3cc(F)ccc3OC)cn3c2-c2cc(OC)c(OC(C)C)cc2CC3)ccc1OC(C)C`, the IC50 [1] is reported as > 91.6 µM, the IC50 [2] is reported as > 91.6 µM and the IC50 [3] is reported as > 91.6 µM. For the same compound, the IC50 [4] was > 91.6 µM and the IC50 [5] was > 91.6 µM.

For `COc1cc2c(cc1OC)-c1c(-c3cc(OC)c(OC)c(OC)c3)c(-c3cc(F)ccc3OC)cn1CC2`, the IC50 [1] was 37.1 µM, the IC50 [2] was > 96.2 µM and the IC50 [3] was > 96.2 µM. For the same compound, the IC50 [4] was > 96.2 µM and the IC50 [5] was > 96.2 µM.

An IC50 [4] of 3.34 µM was found for `CC(=O)O[C@H]1C(=O)[C@@]2(C)[C@H]([C@H](OC(=O)c3ccccc3)[C@]3(O)C[C@H](OC(=O)[C@H](O)[C@@H](NC(=O)c4ccccc4)c4ccccc4)C(C)=C1C3(C)C)[C@]1(OC(C)=O)CO[C@@H]1C[C@@H]2O` [PACLITAXEL] in this work.
